Test results reported in PMC10318414 (RSC Advances, 2023).
*1 amine or outer side, *2 acyl side, *3 side chain or, on linkers, in order; H or OH if unused. Where a SMILES comes first, the peptide text is derived from it. Bridges are numbered along the chain shown (N, C = ends). Biphenyl(4,4'-CH2)2 = c1cc(-c2ccc(C[*:2])cc2)ccc1C[*:1]; mXylylene = c1cc(C[*:1])cc(C[*:2])c1; oXylylene = c1ccc(C[*:2])c(C[*:1])c1; pXylylene = c1cc(C[*:2])ccc1C[*:1]

Legend:
glioma cell line (U87) = experiment: CCK8 cell proliferation assay, U87; assay type: cell-based, human; details: read-out: IC50 (μM) U87; CCK8, 48 h peptide treatment, 0.78–25 μM, OD 450 nm
Procedure, shortened: (§1)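 Cells kept in DMEM with 10% FBS and 1% penicillin-streptomycin at 37 °C, 5% CO2. Seeded at 3 × 10^3 cells/well and grown for 24 h. Treated with or without peptide (0.78, 1.56, 3.125, 6.25, 12.5, 25 μM) for 48 h. Medium then switched to serum-free; CCK-8 added 10 μL/well for 1 h at 37 °C. OD read at 450 nm; IC50 obtained by curve fitting.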

[1] = system: human colon cancer cell line (HCT116); experiment: CCK8 cell proliferation assay, HCT116; assay type: cell-based; details: read-out: IC50 (μM) HCT116; CCK8, 48 h peptide treatment, 0.78–25 μM, OD 450 nm
Procedure, shortened: as §1

[2] = system: human breast cancer cell line (MCF-7); experiment: CCK8 cell proliferation assay, MCF-7; assay type: cell-based; details: read-out: IC50 (μM) MCF-7; CCK8, 48 h peptide treatment, 0.78–25 μM, OD 450 nm
Procedure, shortened: as §1

MCF-7 cells [3] = experiment: Calcein-AM/PI cell viability staining; assay type: cell-based, human; details: MCF-7, 10 μM peptide, 24 hours
Procedure, shortened: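 MCF-7 seeded at 5 × 10^3 cells/well and held at 37 °C for 24 h. Peptide added at a final 10 μM for another 24 h. Cells stained with a PBS working solution of calcein-AM (2 μM) and PI (4.5 μM) at 37 °C for 15 min. Live/dead fluorescence imaged on a high-content screening system.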

MCF-7 cells [4] = experiment: In vitro transwell migration assay; assay type: cell-based, human; details: MCF-7, transwell 8 μm pore, 48 h, compared with control group, n = 3
MCF-7 cells [5] = experiment: Annexin V-FITC/PI apoptosis assay by flow cytometry; assay type: cell-based, human; details: MCF-7, 10 μM peptide

Compound | IC50 (glioma cell line (U87)) [µM] | IC50 [1] [µM] | IC50 [2] [µM] | Calcein-AM/PI fluorescence of cells (MCF-7 cells [3]) | Migration through the polycarbonate membrane (MCF-7 cells [4]) | Number of apoptotic cells versus Ascaphin-8 and normal medium (MCF-7 cells [5])
CC(C)C[C@H](NC(=O)[C@H](CC(C)C)NC(=O)[C@H](CC(=O)O)NC(=O)[C@H](CCCCN)NC(=O)[C@H](Cc1ccccc1)NC(=O)CN)C(=O)N[C@@H](CCCCN)C(=O)NCC(=O)N[C@@H](C)C(=O)N[C@@H](C)C(=O)N[C@@H](CCCCN)C(=O)N[C@H]1CSCc2ccc(cc2)CSC[C@@H](C(=O)N[C@H](C(=O)N[C@@H](CC(C)C)C(=O)N[C@@H](Cc2ccccc2)C(N)=O)C(C)C)NC(=O)[C@H](CCCCN)NC(=O)[C@H](C(C)C)NC(=O)[C@H](CC(C)C)NC1=O [Peptide A8-3-p] (H-GFKDLLKGAAKCLVKCVLF-NH2; linker 12-16 via pXylylene) | 14.4 | 11.2 | 11.7 |  |  | 
CC(C)C[C@@H]1NC(=O)[C@H](C)NC(=O)[C@H](CCCCN)NC(=O)[C@H](C)NC(=O)[C@@H](NC(=O)CNC(=O)[C@H](CCCCN)NC(=O)[C@H](CC(C)C)NC(=O)[C@H](CC(C)C)NC(=O)[C@H](CC(=O)O)NC(=O)[C@H](CCCCN)NC(=O)[C@H](Cc2ccccc2)NC(=O)CN)CSCc2ccc(cc2)-c2ccc(cc2)CSC[C@@H](C(=O)N[C@H](C(=O)N[C@@H](CC(C)C)C(=O)N[C@@H](Cc2ccccc2)C(N)=O)C(C)C)NC(=O)[C@H](CCCCN)NC(=O)[C@H](C(C)C)NC1=O [Peptide A8-4-Dp] (H-GFKDLLKGCAKALVKCVLF-NH2; linker 9-16 via Biphenyl(4,4'-CH2)2) | 3.63 | 3.03 | 2.99 | a large amount of red fluorescence | rarely migrated | significantly higher
CC(C)C[C@H](NC(=O)[C@H](CC(C)C)NC(=O)[C@H](CC(=O)O)NC(=O)[C@H](CCCCN)NC(=O)[C@H](Cc1ccccc1)NC(=O)CN)C(=O)N[C@@H](CCCCN)C(=O)NCC(=O)N[C@@H](C)C(=O)N[C@@H](C)C(=O)N[C@@H](CCCCN)C(=O)N[C@H]1CSCc2cccc(c2)CSC[C@@H](C(=O)N[C@H](C(=O)N[C@@H](CC(C)C)C(=O)N[C@@H](Cc2ccccc2)C(N)=O)C(C)C)NC(=O)[C@H](CCCCN)NC(=O)[C@H](C(C)C)NC(=O)[C@H](CC(C)C)NC1=O [Peptide A8-3-m] (H-GFKDLLKGAAKCLVKCVLF-NH2; linker 12-16 via mXylylene) | 8.69 | 9.21 | 7.8 |  |  | 
CC(C)C[C@H](NC(=O)[C@H](CC(C)C)NC(=O)[C@H](CC(=O)O)NC(=O)[C@H](CCCCN)NC(=O)[C@H](Cc1ccccc1)NC(=O)CN)C(=O)N[C@@H](CCCCN)C(=O)NCC(=O)N[C@@H](C)C(=O)N[C@@H](C)C(=O)N[C@@H](CCCCN)C(=O)N[C@H]1CSCc2ccccc2CSC[C@@H](C(=O)N[C@H](C(=O)N[C@@H](CC(C)C)C(=O)N[C@@H](Cc2ccccc2)C(N)=O)C(C)C)NC(=O)[C@H](CCCCN)NC(=O)[C@H](C(C)C)NC(=O)[C@H](CC(C)C)NC1=O [Peptide A8-3-o] (H-GFKDLLKGAAKCLVKCVLF-NH2; linker 12-16 via oXylylene) | 9.28 | 7.68 | 6.03 |  |  | 
